Assay results collected from several papers.
Each line is one published result; the experiments were not run side by side.
Target: Serine/threonine-protein kinase PAK 4 (PAK4, Homo sapiens, UniProt O96013)

Compound	effect on	mode	technique	concentration	notes	endpoint	result
CC(C)S(=O)(=O)c1ccc2nccc(Nc3ccc4sc(C5CCCC5)nc4c3)c2c1	enzyme activity	inhibitor	–	1 µM	–	activity vs control	104%
COc1ccc2[nH]c3c4[nH]c5ccc(OC)cc5c4c4c(c3c2c1)C(=O)NC4=O	binding	–	–	1 µM	–	remaining binding	90%
C1=C/COCc2cc(ccc2OCCN2CCCC2)Nc2nccc(n2)-c2cccc(c2)COC/1	binding	–	–	0.1 µM	–	remaining binding	94%
CC#CC(=O)N1CCC[C@H]1c1nc(-c2ccc(C(=O)Nc3ccccn3)cc2)c2c(N)nccn12	enzyme activity	inhibitor	–	1 µM	–	inhibition	0%
CCCCC(=O)Nc1ccc(-c2ccc3ncn(CCC)c(=O)c3c2)cn1	binding	–	competition with immobilised ligand	0.5 µM	–	remaining binding	98%
Cc1cc(O)c(-c2ccc([C@@H](C)CN(C)C)cc2)c2c1[nH]c(=O)c1sccc12	cell-free assay	inhibitor	–	0.1 µM	lysate	inhibition	-7.15%
C=CC(=O)N1CCC[C@@H](n2nc(-c3ccc(Oc4ccccc4)cc3)c3c(N)ncnc32)C1	enzyme activity	inhibitor	–	1 µM	–	inhibition	6%
C[C@H]1CC[C@H](n2c3cnccc3c3cnc(Nc4ccc5c(n4)CCN(C(=O)CO)C5)nc32)CC1	cell-free assay	–	–	1 µM	–	remaining signal	92%
N#Cc1ccc(NC(=O)Nc2ccccc2)cc1	cell-free assay	–	competition with immobilised ligand	25 µM	–	remaining binding	85%
COc1ccc2oc(-c3ccc4nc(N)oc4c3)c/c(=N\c3ccccc3NC(=O)CCN)c2c1	binding	–	–	1 µM	–	remaining binding	104%
